Data published in ChEMBL document CHEMBL1124772, “Synthesis and anticonvulsant activity of 1-phenylcyclohexylamine analogues” (J Med Chem, 1990).

Key:
Glutamate NMDA receptor = test: Evaluated in vitro binding affinity against PCP receptor using [3H]TCP as radioligand in rat brain membranes; assay type: cell membranes
Mus musculus [1] = test: Evaluated for anticonvulsant activity (TD50) by motor toxicity assay in mouse by intraperitoneal administration.; assay type: functional; conditions: ip
Summary of the method: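 Male Swiss mice (25–30 g), ip in 0.9% NaCl carrier. Five to 10 doses, eight mice per dose; TD50 with 95% confidence limits by log-probit analysis. Compounds given as HCl salts, one as a methiodide.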

Mus musculus [2] = test: Evaluated for anticonvulsant activity (ED50) by maximal electroshock (MES) seizure test in mouse by intraperitoneal administration.; assay type: functional
Summary of the method: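 Protection means no tonic-extensor component. Five to 10 doses, eight mice per dose; ED50 with 95% confidence limits by log-probit analysis. Compounds given as HCl salts, one as a methiodide.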

Mus musculus [3] = organism: Mus musculus; test: TI value is the ratio between TD50 and ED50; assay type: functional
Summary of the method: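 Ratio TD50/MES ED50. Both values from ip dosing in male Swiss mice (25–30 g), 0.9% NaCl carrier. Five to 10 doses, eight mice per dose; each value by log-probit analysis.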

Mus musculus [4] = test: Evaluated for anticonvulsant activity (TD50) by motor toxicity assay in mouse by intraperitoneal administration; range is 40.6-54.8; assay type: functional; conditions: ip

Structure (SMILES)	Ki (Glutamate NMDA receptor) [nM]	TD50 (Mus musculus [1]) [mg/kg]	MES ED50 (Mus musculus [2]) [mg/kg]	TI (Mus musculus [3])	TD50 (Mus musculus [4]) [mg/kg]
C[N+](C)(C)C1(c2ccccc2)CCCCC1.[I-]	14300	> 64	>64		
Cl.NC1(c2cccc(C(F)(F)F)c2)CCCCC1	8400	16	24.31	0.66	
Cl.NC1(c2cc3ccccc3c3ccccc23)CCCCC1	27500	20.6	16.02	1.28	
Cl.NC1(c2c(F)c(F)c(F)c(F)c2F)CCCCC1	10000	37.9	33.81	1.21	
CCCCC1(N)CCCCC1.Cl			>40.6		40.6
CSc1cccc(C2(N)CCCCC2)c1.Cl	2420	63.7	32.88	1.94	
COc1cccc(C2(N)CCCCC2)c1.Cl	563	21.4	14.78	1.45	
CSc1ccc(C2(N)CCCCC2)cc1.Cl	43000	77.1	40.8	1.89	
Cc1cccc(C2(N)CCCCC2)c1.Cl	592	26.2	19.11	1.37	
Cl.NCC1(c2ccccc2)CCCCC1	5100	51.9	27.7	1.87	
COc1ccccc1C1(N)CCCCC1.Cl	850	31.6	11.11	2.84	
CSc1ccccc1C1(N)CCCCC1.Cl	820	29.3	26.18	1.12	
C[C@@H]1CCC[C@@](N)(c2ccccc2)C1.Cl	8000	15.9	8.04	1.98	
C[C@H]1CC[C@@](N)(c2ccccc2)CC1.Cl	8400	69.3	33.75	2.05	
C[C@H]1CCC[C@@](N)(c2ccccc2)C1.Cl	1640	24.3	8.01	3.04	
Cl.NC1(c2ccc3ccccc3c2)CCCCC1	34000	30.9	16.91	1.82	
Cl.NC1(c2cccc(OCc3ccccc3)c2)CCCCC1	10600	67	29.41	2.28	
CCC(N)(CC)c1ccccc1.Cl	6000	42.1	31.23	1.35	
COc1ccc(C2(N)CCCCC2)cc1.Cl	121000	77.9	32.67	2.39	
Cl.NC1(c2ccccc2F)CCCCC1	10700	61.2	22.93	2.67	

Structure (SMILES)	Ki (Glutamate NMDA receptor) [nM]	TD50 (Mus musculus [1]) [mg/kg]	MES ED50 (Mus musculus [2]) [mg/kg]	TI (Mus musculus [3])	TD50 (Mus musculus [4]) [mg/kg]
CN(C)C1(c2ccccc2)CCCCC1.Cl	722	11.3	4.86	2.32	
Cl.NC1(c2ccc(F)cc2)CCCCC1	923	23.4	26.18	0.9	
Cc1ccccc1C1(N)CCCCC1.Cl	7800	7.19	4.93	1.46	
Cl.NC1(c2ccccc2)CCCCC1	527	16.3	7.04	2.31	
C[C@@H]1CCC[C@](N)(c2ccccc2)C1.Cl	1200	56.1	20.86	2.69	
Cc1ccc(C2(N)CCCCC2)cc1.Cl	7300	> 74	>74		
C[C@H]1CCC[C@](N)(c2ccccc2)C1.Cl	502	54.8	26.38		
Cl.NC1(c2ccccc2)CCCC1	10500	64.6	18.52	3.49	
Cl.NC1(c2ccccc2C(F)(F)F)CCCCC1	12400	39.2	30.36	1.29	
Cl.NC1(c2cccc(F)c2)CCCCC1	675	20.2	9.36	2.15	
Cl.NC1(c2cccs2)CCCCC1	145	4.99	10.5	0.47	
C[C@H]1CC[C@](N)(c2ccccc2)CC1.Cl	1100	46.6	13.53	3.44	
Cl.NC1(c2cccc(O)c2)CCCCC1	222	42.7	35.25	1.21	
Cl.NC1(c2ccc(-c3ccccc3)cc2)CCCCC1	86000	26.7	18.81	1.42	
CNC1(c2ccccc2)CCCCC1.Cl	347	1.56	4.62	0.34	
Cl.NC1(Cc2ccccc2)CCCCC1	16000	67.2	34.52	1.95	
Cl.NC1(c2ccccc2)CCCCCC1	2600	43	19.73	2.18	
C[C@@H]1CCCC[C@]1(N)c1ccccc1.Cl (racemic)	1600	34.6	16.87	2.05	
C[C@H]1CCCC[C@]1(N)c1ccccc1.Cl (racemic)	2000	5.92	8.01	0.74	
c1ccc(C2(N3CCCCC3)CCCCC2)cc1 [PHENCYCLIDINE]	60	2.9	3.1	0.93	
